Measurements taken from ChEMBL document CHEMBL5030531, “Synthetic Glycolipids as Molecular Vaccine Adjuvants: Mechanism of Action in Human Cells and In Vivo Activity” (J Med Chem, 2021).
The source made the active and inactive calls. No cut-off for these calls is given here.

Legend:
[1] = Toxicity in C57BL/6 […] assessed as effect on body weight at 10 ug measured daily for 7 days; conditions: mouse, in vivo, 168 h; dose 10 µg, time 7 day
In short: (§1)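 Six-week-old female C57BL/6 mice were injected subcutaneously in the flank with 10 μg adjuvant in 50 μL PBS. Mice were monitored and weighed daily for 7 days, with injection-site response and alertness noted. Group size is n = 3 per treatment in the methods and n = 4 in the figure legend.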

Macrophage [2] = assay: Inhibition of IL-1beta release in human THP-1 derived macrophages pretreated with NLRP3 inhibitor MCC950 for 1 hr followed by compound addition and measured after 6 hrs by ELISA and immunoblotting analysis; format: functional, tissue-based
In short: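 Differentiated THP-1 macrophages preincubated 1 h with MCC950 at 0.01, 0.1, 1 and 10 μM. Cells were then stimulated 6 h with compound at 20 μM or with S-LPS at 100 ng/mL. Secreted IL-1β measured by ELISA and by immunoblot of supernatants.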

[3] = target: NACHT, LRR and PYD domains-containing protein 3 (Homo sapiens) (UniProt Q96P20); assay: Activation of NLRP3 inflammasome in human THP-1 derived macrophages assessed as increase in caspase-1 cleavage at 20 uM by immunoblotting analysis; format: tissue-based; conditions: Macrophage, filed as activator
In short: (§2)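 After 6 h of compound at 20 μM, differentiated THP-1 macrophage lysates were immunoblotted for pro-caspase-1 and pro-IL-1β. Methanol/chloroform-precipitated supernatants were probed for cleaved caspase-1 and cleaved IL-1β (Asp116), with chemiluminescent detection. Released IL-1β was also measured by ELISA.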

[4] = target: NACHT, LRR and PYD domains-containing protein 3 (Homo sapiens) (UniProt Q96P20); assay: Activation of NLRP3 inflammasome in human THP-1 derived macrophages assessed as increase in IL-1beta maturation and release at 20 uM measured after 6 hrs by ELISA; format: tissue-based; conditions: Macrophage, filed as activator; in short: as §2
[5] = target: Nuclear factor NF-kappa-B complex (Homo sapiens) (UniProt Q00653+P19838+Q04206); assay: Activation of NF-kappaB in LPS-stimulated HEK-Blue hTLR4 cells assessed as increase in release of SEAP reporter protein level incubated for 18 hrs by QUANTI-blue assay; format: cell-based; conditions: filed as activator
Nuclear factor NF-kappa-B complex (Homo sapiens), sequence (P19838 whole entry, looked up): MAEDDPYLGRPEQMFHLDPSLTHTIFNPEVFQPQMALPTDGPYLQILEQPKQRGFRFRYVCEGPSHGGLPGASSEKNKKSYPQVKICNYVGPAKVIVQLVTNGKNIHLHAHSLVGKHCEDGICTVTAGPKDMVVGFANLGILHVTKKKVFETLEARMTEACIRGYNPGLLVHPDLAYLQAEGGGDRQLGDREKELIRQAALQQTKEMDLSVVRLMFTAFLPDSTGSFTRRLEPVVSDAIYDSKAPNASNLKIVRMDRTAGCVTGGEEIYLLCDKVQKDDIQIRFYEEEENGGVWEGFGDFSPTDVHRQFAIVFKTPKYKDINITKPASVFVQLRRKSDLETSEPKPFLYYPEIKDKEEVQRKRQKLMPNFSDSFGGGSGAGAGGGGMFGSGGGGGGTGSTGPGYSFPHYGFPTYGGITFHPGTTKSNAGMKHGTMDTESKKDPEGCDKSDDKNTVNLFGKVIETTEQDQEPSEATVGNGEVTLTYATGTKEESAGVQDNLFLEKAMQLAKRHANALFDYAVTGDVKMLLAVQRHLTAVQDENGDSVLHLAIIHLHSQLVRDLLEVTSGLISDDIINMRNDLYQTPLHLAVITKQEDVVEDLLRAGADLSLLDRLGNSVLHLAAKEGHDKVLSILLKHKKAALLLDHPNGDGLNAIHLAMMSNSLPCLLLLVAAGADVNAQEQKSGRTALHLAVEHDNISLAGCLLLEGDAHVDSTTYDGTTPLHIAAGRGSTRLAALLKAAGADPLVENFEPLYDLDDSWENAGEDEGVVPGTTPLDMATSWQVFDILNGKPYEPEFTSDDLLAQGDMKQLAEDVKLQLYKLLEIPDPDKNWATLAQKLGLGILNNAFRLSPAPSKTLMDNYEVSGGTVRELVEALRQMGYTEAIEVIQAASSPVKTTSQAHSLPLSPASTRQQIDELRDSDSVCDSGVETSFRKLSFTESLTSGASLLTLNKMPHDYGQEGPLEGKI
Nuclear factor NF-kappa-B complex (Homo sapiens), sequence (Q00653 whole entry, looked up): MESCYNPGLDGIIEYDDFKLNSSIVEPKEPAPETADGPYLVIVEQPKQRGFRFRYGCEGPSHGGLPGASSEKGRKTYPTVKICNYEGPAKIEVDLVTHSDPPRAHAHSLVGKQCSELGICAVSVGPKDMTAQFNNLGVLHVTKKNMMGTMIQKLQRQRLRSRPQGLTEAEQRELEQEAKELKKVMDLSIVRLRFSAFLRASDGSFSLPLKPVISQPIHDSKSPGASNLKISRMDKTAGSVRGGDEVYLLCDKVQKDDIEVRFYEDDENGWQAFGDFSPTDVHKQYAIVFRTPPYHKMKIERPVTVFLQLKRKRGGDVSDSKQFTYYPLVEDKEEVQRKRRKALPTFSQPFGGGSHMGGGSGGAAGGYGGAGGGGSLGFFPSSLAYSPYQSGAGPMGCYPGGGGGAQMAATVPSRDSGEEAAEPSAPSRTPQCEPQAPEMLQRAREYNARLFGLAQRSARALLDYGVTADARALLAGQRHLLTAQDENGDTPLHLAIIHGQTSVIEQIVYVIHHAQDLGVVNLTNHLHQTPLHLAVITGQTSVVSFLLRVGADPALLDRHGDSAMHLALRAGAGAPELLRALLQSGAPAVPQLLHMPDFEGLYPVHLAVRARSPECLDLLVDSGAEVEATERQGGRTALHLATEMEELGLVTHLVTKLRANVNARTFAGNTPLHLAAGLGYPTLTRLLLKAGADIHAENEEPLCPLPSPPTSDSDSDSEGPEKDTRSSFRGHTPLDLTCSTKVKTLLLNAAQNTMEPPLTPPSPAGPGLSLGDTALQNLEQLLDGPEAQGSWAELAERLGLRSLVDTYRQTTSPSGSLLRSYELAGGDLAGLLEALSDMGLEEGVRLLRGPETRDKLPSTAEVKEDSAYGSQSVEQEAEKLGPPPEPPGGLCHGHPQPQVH
Nuclear factor NF-kappa-B complex (Homo sapiens), sequence (Q04206 whole entry, looked up): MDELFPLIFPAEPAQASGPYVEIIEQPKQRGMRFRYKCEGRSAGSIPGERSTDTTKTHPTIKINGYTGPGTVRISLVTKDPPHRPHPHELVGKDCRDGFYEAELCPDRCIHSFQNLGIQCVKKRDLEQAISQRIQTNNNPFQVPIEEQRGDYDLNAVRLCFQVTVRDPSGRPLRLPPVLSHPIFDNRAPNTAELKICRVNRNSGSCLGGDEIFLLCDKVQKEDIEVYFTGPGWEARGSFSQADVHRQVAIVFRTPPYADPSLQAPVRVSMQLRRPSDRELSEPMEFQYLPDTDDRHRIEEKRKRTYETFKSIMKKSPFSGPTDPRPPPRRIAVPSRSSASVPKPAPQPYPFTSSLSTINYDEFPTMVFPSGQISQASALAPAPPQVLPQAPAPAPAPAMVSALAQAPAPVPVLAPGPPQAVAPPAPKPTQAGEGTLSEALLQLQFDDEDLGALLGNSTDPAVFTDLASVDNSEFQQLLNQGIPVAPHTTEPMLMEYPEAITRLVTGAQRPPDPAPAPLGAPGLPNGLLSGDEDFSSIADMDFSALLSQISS
In short: (§3)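 HEK-Blue hTLR4 cells (HEK293 with CD14, TLR4, MD-2 and NF-κB/AP-1-driven SEAP) in DMEM/10% FBS, seeded overnight (37 °C, 5% CO2), washed, then exposed to compound 0.1–25 μM in fresh medium for 18 h. SEAP in supernatant read with QUANTI-Blue substrate (0.5–4 h, RT) at OD 630 nm. Normalized to 100 ng/mL S. minnesota smooth LPS; mean percentage of three independent experiments.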

HEK-Blue hTLR4 = assay: Activation of AP-1 in LPS-stimulated HEK-Blue hTLR4 cells assessed as increase in release of SEAP reporter protein level incubated for 18 hrs by QUANTI-blue assay; format: cell-based; conditions: Homo sapiens, filed as activator; in short: as §3
[6] = target: Toll-like receptor 4 (Homo sapiens) (UniProt O00206); assay: Activation of human TLR4 in IL-1beta stimulated HEK-Blue Null cells assessed as NF-kappaB activation at 0.1 to 25 uM incubated for 18 hrs by QUANTI- blue assay; format: tissue-based; conditions: dose 0.1-25 µM
Toll-like receptor 4 (Homo sapiens), sequence (O00206 whole entry): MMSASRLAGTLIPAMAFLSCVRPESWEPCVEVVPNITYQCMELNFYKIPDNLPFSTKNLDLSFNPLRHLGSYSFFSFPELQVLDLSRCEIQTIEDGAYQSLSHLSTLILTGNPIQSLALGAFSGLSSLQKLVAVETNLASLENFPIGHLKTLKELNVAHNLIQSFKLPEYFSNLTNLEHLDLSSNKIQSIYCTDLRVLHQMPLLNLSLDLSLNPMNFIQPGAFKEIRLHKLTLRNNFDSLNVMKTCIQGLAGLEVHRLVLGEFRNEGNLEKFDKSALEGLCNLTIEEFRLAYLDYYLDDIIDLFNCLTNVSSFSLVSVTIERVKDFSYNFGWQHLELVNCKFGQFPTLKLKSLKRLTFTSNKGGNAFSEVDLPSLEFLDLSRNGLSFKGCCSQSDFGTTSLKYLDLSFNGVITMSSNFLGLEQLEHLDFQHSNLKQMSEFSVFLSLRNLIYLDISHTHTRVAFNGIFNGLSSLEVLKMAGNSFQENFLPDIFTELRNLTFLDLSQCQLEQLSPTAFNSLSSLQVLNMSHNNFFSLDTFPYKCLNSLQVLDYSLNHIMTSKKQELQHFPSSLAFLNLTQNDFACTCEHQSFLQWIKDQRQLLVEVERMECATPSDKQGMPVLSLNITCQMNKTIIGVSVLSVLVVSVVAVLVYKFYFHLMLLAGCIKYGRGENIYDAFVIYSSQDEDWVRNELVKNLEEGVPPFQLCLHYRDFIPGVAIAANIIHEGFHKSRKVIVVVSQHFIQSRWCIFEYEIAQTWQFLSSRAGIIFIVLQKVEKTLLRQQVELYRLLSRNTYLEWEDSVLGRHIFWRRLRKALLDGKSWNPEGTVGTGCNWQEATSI
In short: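 HEK-Blue Null cells, which carry the SEAP reporter but lack LPS receptors, were given compound (0.1–25 μM) for 18 h. SEAP was read by QUANTI-Blue at OD 630 nm and normalized to 100 ng/mL human IL-1β as positive control. Results are the mean percentage of three independent experiments.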

[7] = target: Toll-like receptor 2 (Homo sapiens) (UniProt O60603); assay: Agonist activity human TLR2 in PAM2CSK4 stimulated HEK-Blue hTLR2 cells at 0.1 to 25 uM incubated for 18 hrs by QUANTI-blue assay; format: cell-based; conditions: dose 0.1-25 µM
Toll-like receptor 2 (Homo sapiens), sequence (O60603 whole entry): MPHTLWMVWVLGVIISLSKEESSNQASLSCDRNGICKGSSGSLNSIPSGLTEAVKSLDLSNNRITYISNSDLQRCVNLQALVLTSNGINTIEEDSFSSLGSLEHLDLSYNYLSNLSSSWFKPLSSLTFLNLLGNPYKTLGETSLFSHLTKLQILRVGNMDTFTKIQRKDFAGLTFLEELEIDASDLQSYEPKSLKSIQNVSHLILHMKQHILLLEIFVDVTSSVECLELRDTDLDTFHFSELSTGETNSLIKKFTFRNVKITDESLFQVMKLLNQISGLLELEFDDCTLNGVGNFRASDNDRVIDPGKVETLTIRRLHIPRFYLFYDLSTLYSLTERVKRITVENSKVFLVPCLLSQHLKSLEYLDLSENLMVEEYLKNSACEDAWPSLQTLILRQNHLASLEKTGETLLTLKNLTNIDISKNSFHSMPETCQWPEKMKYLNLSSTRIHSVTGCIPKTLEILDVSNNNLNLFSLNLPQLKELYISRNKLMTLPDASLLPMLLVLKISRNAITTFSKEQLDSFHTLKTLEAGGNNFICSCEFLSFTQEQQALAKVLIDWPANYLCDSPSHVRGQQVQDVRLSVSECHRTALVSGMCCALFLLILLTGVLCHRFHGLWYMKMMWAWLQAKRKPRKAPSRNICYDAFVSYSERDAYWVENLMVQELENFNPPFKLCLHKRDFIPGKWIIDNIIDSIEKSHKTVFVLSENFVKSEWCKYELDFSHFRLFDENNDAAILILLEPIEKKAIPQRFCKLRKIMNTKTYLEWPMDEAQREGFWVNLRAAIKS
In short: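 HEK-Blue hTLR2 cells exposed 18 h to compound (0.1–25 μM); SEAP in supernatant by QUANTI-Blue at OD 630 nm. Values normalized to PAM2CSK4 (10 ng/mL, 18 h) and expressed as mean percentage of three independent experiments.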

[8] = target: Myeloid differentiation primary response protein MyD88 (Homo sapiens) (UniProt Q99836); assay: Activation of MyD88 dependent pathway in human THP-1 derived macrophages assessed as increase in NF-kappaB p65 phosphorylation at 10 uM measured after 1 hr by immunoblotting analysis; format: tissue-based; conditions: Macrophage, filed as activator
Myeloid differentiation primary response protein MyD88 (Homo sapiens), sequence (Q99836 whole entry): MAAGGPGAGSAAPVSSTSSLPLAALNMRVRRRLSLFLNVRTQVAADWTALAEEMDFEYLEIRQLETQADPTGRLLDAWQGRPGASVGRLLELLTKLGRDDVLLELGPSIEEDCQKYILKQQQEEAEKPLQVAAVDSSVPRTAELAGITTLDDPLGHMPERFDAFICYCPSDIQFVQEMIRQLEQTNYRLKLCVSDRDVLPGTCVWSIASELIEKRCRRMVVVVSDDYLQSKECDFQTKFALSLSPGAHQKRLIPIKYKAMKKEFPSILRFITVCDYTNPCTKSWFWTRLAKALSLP
In short: (§4)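 PMA-differentiated THP-1 macrophages treated with compound at 10 μM (S-LPS 100 ng/mL, MPLA 1 μg/mL as references) and harvested at set times. RIPA lysates with protease/phosphatase inhibitors separated by SDS-PAGE, transferred to PVDF and probed for phospho-p65 (Ser536) and phospho-p38 (Thr180/Tyr182) with β-actin as loading control. Detection by chemiluminescence, densitometry; representative of at least two experiments.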

[9] = target: Myeloid differentiation primary response protein MyD88 (Homo sapiens) (UniProt Q99836); assay: Activation of MyD88 dependent pathway in human THP-1 derived macrophages assessed as increase in MAPK p38 phosphorylation at 10 uM measured after 1 hr by immunoblotting analysis; format: tissue-based; conditions: Macrophage, filed as activator; in short: as §4
[10] = target: Myeloid differentiation primary response protein MyD88 (Homo sapiens) (UniProt Q99836); assay: Activation of MyD88 dependent pathway in human THP-1 derived macrophages assessed as increase in TNF alpha secretion at 10 to 25 uM measured after 18 hrs by ELISA; conditions: Macrophage, filed as activator, dose 10-25 µM
In short: (§5)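 THP-1 cells differentiated with PMA 25 ng/mL for 72 h, then rested 24 h in fresh medium before stimulation with compound (range 0.1–1 to 10–25 μM) in RPMI/10% FBS for 18 h. S-LPS and MPLA used as references. TNFα, IL-1β, IL-6 in supernatants quantified by sandwich ELISA at 450 nm (570 nm correction).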

[11] = target: Myeloid differentiation primary response protein MyD88 (Homo sapiens) (UniProt Q99836); assay: Activation of MyD88 dependent pathway in human THP-1 derived macrophages assessed as increase in IL-1 beta secretion at 10 to 25 uM measured after 18 hrs by ELISA; conditions: Macrophage, filed as activator, dose 10-25 µM; in short: as §5
[12] = target: Myeloid differentiation primary response protein MyD88 (Homo sapiens) (UniProt Q99836); assay: Activation of MyD88 dependent pathway in human THP-1 derived macrophages assessed as increase in IL-6 secretion at 10 to 25 uM measured after 18 hrs by ELISA; conditions: Macrophage, filed as activator, dose 10-25 µM; in short: as §5
Macrophage [13] = assay: Activation of TRIF dependent pathway in human THP-1 derived macrophages assessed as increase in IRF3 phosphorylation at 10 uM measured up to 3 hrs by immunoblotting analysis; format: tissue-based; conditions: time hrs <=3
In short: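 Differentiated THP-1 macrophages exposed to compound at 10 μM, alongside S-LPS and R-LPS (100 ng/mL each) and MPLA (1 μg/mL), and collected over a time course. Lysates were immunoblotted for phospho-IRF3 (Ser386) with β-actin as loading control and detected by chemiluminescence.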

Mus musculus [14] = assay: Immuno-adjuvant activity in C57BL/6 mouse assessed as increase in levels of anti-ova total IgG in sera at 10 ug administered subcutaneously in presence of ovalbumin and measured 21 days post immunization by ELISA; format: functional, organism-based; conditions: dose 10.0 µg, time 21.0 day
In short: (§6)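 Female C57BL/6 mice (n = 8) given 50 μL s.c. in the flank of 500 μg endotoxin-depleted OVA mixed with 10 μg adjuvant in PBS. Booster on opposite flank day 22; OVA-only control group. Tail-vein sera taken days 21 and 41, serially diluted 1:100–1:12 800 and assayed by ELISA on OVA-coated plates (4 μg/mL). Detection with HRP anti-mouse IgG, TMB, A450.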

[15] = Toxicity in C57BL/6 […] assessed as state of alertness at 10 ug observed daily for 7 days; conditions: mouse, in vivo, 168 h; dose 10 µg, time 7 day; in short: as §1
[16] = Toxicity in C57BL/6 […] assessed as local response at injection site at 10 ug observed daily for 7 days; conditions: mouse, in vivo, 168 h; dose 10 µg, time 7 day; in short: as §1
Macrophage [17] = assay: Induction of IL-1beta production in human THP-1 derived macrophages assessed as secretion of IL-1beta mature form in supernatant at 20 uM measured up to 18 hrs by ELISA; format: functional, tissue-based; conditions: time hrs <=18
In short: (§7)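 Differentiated THP-1 macrophages treated with compound at 20 μM (S-LPS, R-LPS 100 ng/mL; MPLA 1 μg/mL) for 3, 6 and 18 h. IL-1β measured by ELISA in both cell lysates and supernatants; n = 3, one-way ANOVA versus untreated.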

Macrophage [18] = assay: Induction of IL-1beta production in human THP-1 derived macrophages assessed as accumulation of IL-1beta precursor in cell lysates at 20 uM measured up to 18 hrs by ELISA; format: functional, subcellular; conditions: time hrs <=18; in short: as §7
Macrophage [19] = assay: Activation of TRIF dependent pathway in human THP-1 derived macrophages assessed as increase in RSAD2 expression measured after 6 hrs; format: tissue-based
In short: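 RSAD2 mRNA in differentiated THP-1 macrophages after compound at 10 μM, measured by RT-qPCR (annealing 60 °C) with β-actin housekeeping gene. Expressed as ΔΔCt fold change versus untreated cells; n = 3, Wilcoxon test.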

[20] = target: T1, Toll-like receptor 4/MD-2 (Homo sapiens) (UniProt O00206+Q9Y6Y9); assay: Binding affinity to NTA sensor chip immobilized recombinant human TLR4/MD2 assessed as maximum response by surface plasmon resonance analysis; format: protein-complex assay; conditions: filed as agonist
In short: (§8)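 Recombinant human TLR4/MD2 complex (20 μg/mL in 10 mM sodium acetate pH 4.0) amine-coupled to NTA chip after NiCl2 and EDC/NHS activation, ethanolamine-blocked. Analytes sonicated 15 min and diluted in PBS-P+ with 5% DMSO, injected over the series 4.34–69.50 μM or 5.34–85.50 μM. Regeneration 50 mM NaOH. Kinetics fitted to 1:1 model after solvent correction.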

[21] = target: T1, Toll-like receptor 4/MD-2 (Homo sapiens); assay: Binding affinity to NTA sensor chip immobilized recombinant human TLR4/MD2 assessed as dissociation rate kinetics by surface plasmon resonance analysis; format: protein-complex assay; conditions: filed as agonist; in short: as §8
[22] = target: T1, Toll-like receptor 4/MD-2 (Homo sapiens); assay: Binding affinity to NTA sensor chip immobilized recombinant human TLR4/MD2 assessed as association rate constant by surface plasmon resonance analysis; format: protein-complex assay; conditions: filed as agonist; in short: as §8
Mus musculus [23] = assay: Immuno-adjuvant activity in C57BL/6 mouse assessed as increase in levels of anti-ova total IgG in sera at 10 ug administered subcutaneously on day 1 and as booster dose on day 22 in presence of ovalbumin and […] by ELISA; format: functional, organism-based; conditions: dose 10.0 µg; in short: as §6
Macrophage [24] = assay: Activation of TRIF dependent pathway in human THP-1 derived macrophages assessed as increase in IFNbeta mRNA expression measured 2 hrs post treatment by real-time PCR
[25] = target: Toll-like receptor 4 (Homo sapiens) (UniProt O00206); assay: Antagonist activity at human TLR4 in LPS-stimulated HEK-Blue hTLR4 cells assessed as inhibition of LPS-induced SEAP production at 0.1 to 25 uM incubated for 18 hrs by QUANTI-blue assay; conditions: dose 0.1-25 µM
Macrophage [26] = assay: Activation of TRIF dependent pathway in human THP-1 derived macrophages assessed as increase in IFNbeta mRNA expression by measuring fold increase measured 2 hrs post treatment by real-time PCR relative to control; conditions: filed as activator
Macrophage [27] = assay: Activation of TRIF dependent pathway in human THP-1 derived macrophages assessed as STAT1 phosphorylation at 10 uM pretreated with anti-IFNAR2 antibody for 1 hr followed by compound addition and measured after 3 hrs by immunoblotting analysis; conditions: filed as activator
[28] = target: Myeloid differentiation primary response protein MyD88 (Homo sapiens) (UniProt Q99836); assay: Activation of MyD88 dependent pathway in human THP-1 derived macrophages assessed as increase in IL-1 beta secretion measured after 18 hrs by ELISA; conditions: Macrophage, filed as activator; in short: as §5

Structure (SMILES) | Activity [1] | Activity [5] | Activity (HEK-Blue hTLR4) | Activity [6] | Activity [7] | Activity [8] | Activity [9] | Activity (Mus musculus [14]) | Activity [15] | Activity [16] | Activity (Macrophage [17]) | Activity (Macrophage [18]) | Rmax [20] | Kdiss [21] | Ka [22] | Activity (Mus musculus [23]) | Activity [25] | other results
CCCCCCCCCCCC(=O)N[C@H]1[C@@H](OP(=O)([O-])[O-])O[C@H](CO)[C@@H](OC(=O)CCCCCCCCCCC)[C@@H]1OC(=O)CCCCCCCCCCC.[Na+].[Na+] | Non-Toxic | Dose-Dependent Effect | Dose-Dependent Effect | inactive | inactive | Active | Active | Active | Non-Toxic | Non-Toxic | Active | Active | 29.1 RU | 5.19 10^-4/s | 9.15 10^2/Ms | Active | inactive | inhibition (Macrophage [2]): Dose-Dependent Effect; Activity [3]: Active; Activity [4]: Active; Activity [10]: Active; Activity [11]: Active; Activity [12]: Active; Activity (Macrophage [13]; filed as activator): Active; Activity (Macrophage [19]; filed as activator): Active; Activity (Macrophage [24]; filed as activator): Active; fold change (FC) (Macrophage [26]): 20; Activity (Macrophage [27]): Active
CCCCCCCCCCCCCC(=O)N[C@H]1[C@@H](OP(=O)([O-])[O-])O[C@H](CO)[C@@H](OC(=O)CCCCCCCCCCCCC)[C@@H]1OC(=O)CCCCCCCCCCCCC.[Na+].[Na+] | Non-Toxic | Dose-Dependent Effect | Dose-Dependent Effect | inactive | inactive | Active | Active | Active | Non-Toxic | Non-Toxic | inactive | Active | 8.15 RU | 7.09 10^-4/s | 3.84 10^3(1/Ms) | Active | inactive | Activity (Macrophage [13]): inactive; Activity (Macrophage [19]): inactive; Activity [28]: Dose-Dependent Effect; Activity (Macrophage [24]): inactive
